Each structure is given as a SMILES string.

In the test the test system is T. cruzi CAI/72 in BESM cells, trypomastigote emergence, microscopy. In words: cidal versus static activity on T. cruzi, late-stage follow-up, mechanism study for T. cruzi inhibitor project, imaging, CAI/72 strain, BESM host cells, 29-day treatment, set 2 (AID 651869). The following applies: stronger effect = higher value. An outline of the steps: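 assay system = bovine embryo skeletal muscle (BESM) cells infected with Trypanosoma cruzi CAI/72 | incubation = 24 h post-infection wash, alternate-day dosing 29 days, 20-day washout | signal = daily light-microscopy scoring of trypomastigote emergence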
On to `CC(C)N1C[C@@H](C)[C@H](CN(C)Cc2cccc(Oc3ccccc3)c2)Oc2c(NC(=O)c3ccncc3)cccc2C1=O`, for which the cidality slope score is 1100.

In the case of `C[C@H]1CN([C@@H](C)CO)C(=O)c2cccc(NC(=O)c3ccncc3)c2O[C@H]1CN(C)Cc1ccc(Oc2ccccc2)cc1`, the cidality slope score was 1100.

As to `C[C@@H]1CN([C@@H](C)CO)C(=O)c2cccc(NC(=O)c3ccncc3)c2O[C@H]1CN(C)Cc1ccc(Oc2ccccc2)cc1`, the cidality slope score was 1100.

Turning to `C[C@@H]1CN([C@H](C)CO)C(=O)c2cccc(NC(=O)c3ccncc3)c2O[C@H]1CN(C)Cc1ccc(Oc2ccccc2)cc1`, the cidality slope score was 1100.

With `C[C@H]1CN([C@@H](C)CO)C(=O)c2cccc(NC(=O)c3ccncc3)c2O[C@@H]1CN(C)Cc1ccc(Oc2ccccc2)cc1`, the cidality slope score was 1100.

Take `C[C@@H]1CN([C@H](C)CO)C(=O)c2cccc(NC(=O)c3ccncc3)c2O[C@H]1CN(C)Cc1ccccc1`: the cidality slope score was 85.

In the case of `O=C(Cn1ccnc1[N+](=O)[O-])NCc1ccccc1`, the cidality slope score was 12.

With `C[C@@H]1CN([C@@H](C)CO)C(=O)c2cccc(NC(=O)c3ccncc3)c2O[C@H]1CN(C)Cc1cccc(Cl)c1`, the cidality slope score was 75.

In the case of `C[C@@H]1CN([C@@H](C)CO)C(=O)c2cccc(NC(=O)c3ccncc3)c2O[C@H]1CN(C)Cc1ccc(Cl)cc1`, the cidality slope score is 7.6.

With `C[C@H](CO)N1C[C@H](C)[C@H](CN(C)Cc2ccc(Oc3ccccc3)cc2)Oc2c(NC(=O)c3ccncc3)cccc2C1=O`, the cidality slope score is 85.

The values above are taken from PubChem BioAssay AID651869 (Broad Institute, 2012).
